Measured values from ChEMBL document CHEMBL1143907, “Synthesis, nicotinic acetylcholine receptor binding, and pharmacological properties of 3'-(substituted phenyl)deschloroepibatidine analogs” (Bioorg Med Chem, 2008).

What was measured:
[1] = target: Neuronal acetylcholine receptor subunit alpha-7 (Rattus norvegicus, UniProt Q05941); assay: Displacement of [125I]iodoMLA from alpha-7 nAChR in rat cerebral cortex; format: tissue-based
Mus musculus [2] = assay: Antinociceptive activity in acute pain mouse model at 10 mg/kg, sc by hot plate method; format: functional; settings: route subcutaneous
In short: (§1)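 Mice were placed in a 10-cm glass cylinder on a hot plate held at 55.0 °C. Two control latencies, at least 10 min apart, were taken per mouse (normal 8–12 s). The endpoint was a jump or paw lick, and animals were tested 5 min after sc injection. Response was expressed as %MPE from test, control and maximum latencies. ED50 values are given with confidence limits, or as percent effect at a dose.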

Mus musculus [3] = assay: Antinociceptive activity in acute pain mouse model at 10 mg/kg, sc by tail flick method; format: functional; settings: route subcutaneous
In short: (§2)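 Mice, tail-flick assay: heat lamp aimed at the tail, with latency to flick recorded. Each mouse's baseline (2–4 s) was taken before treatment, and test latency was taken after sc dosing. Response was expressed as %MPE = [(test−control)/(maximum latency−control)×100]. ED50 values are reported with confidence limits, or as percent effect at the individual dose.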

Mus musculus [4] = assay: Inhibition of nicotine-induced antinociception in sc dosed acute pain mouse model by tail flick method; format: functional
Mus musculus [5] = assay: Effect on locomotor activity in sc dosed mouse assessed as spontaneous activity; format: functional
In short: (§3)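 Mice were placed in individual photocell activity cages 5 min after sc saline (0.9%) or analog. Photobeam interruptions (two banks of eight cells) were counted over the next 10 min. Data are the number of interruptions, and ED50 is reported with confidence limits or as percent effect at a dose.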

Mus musculus [6] = assay: […] in mouse assessed as inhibition of nicotin induced hypothermia at 10 mg/kg, sc; format: functional; design: scale not given: the % may be the effect or the level left; settings: route subcutaneous
Mus musculus [7] = assay: Inhibition of nicotine-induced antinociception in acute pain mouse model at 100 ug/kg, sc by hot plate method; format: functional; design: scale not given: the % may be the effect or the level left
[8] = target: Neuronal acetylcholine receptor; alpha4/beta2 (Rattus norvegicus, UniProt P09483+P12390); assay: Displacement of [3H]epibatidine from alpha-4-beta-2 nAChR in rat cerebral cortex; format: tissue-based
Sequence of Neuronal acetylcholine receptor; alpha4/beta2 (P09483 whole entry): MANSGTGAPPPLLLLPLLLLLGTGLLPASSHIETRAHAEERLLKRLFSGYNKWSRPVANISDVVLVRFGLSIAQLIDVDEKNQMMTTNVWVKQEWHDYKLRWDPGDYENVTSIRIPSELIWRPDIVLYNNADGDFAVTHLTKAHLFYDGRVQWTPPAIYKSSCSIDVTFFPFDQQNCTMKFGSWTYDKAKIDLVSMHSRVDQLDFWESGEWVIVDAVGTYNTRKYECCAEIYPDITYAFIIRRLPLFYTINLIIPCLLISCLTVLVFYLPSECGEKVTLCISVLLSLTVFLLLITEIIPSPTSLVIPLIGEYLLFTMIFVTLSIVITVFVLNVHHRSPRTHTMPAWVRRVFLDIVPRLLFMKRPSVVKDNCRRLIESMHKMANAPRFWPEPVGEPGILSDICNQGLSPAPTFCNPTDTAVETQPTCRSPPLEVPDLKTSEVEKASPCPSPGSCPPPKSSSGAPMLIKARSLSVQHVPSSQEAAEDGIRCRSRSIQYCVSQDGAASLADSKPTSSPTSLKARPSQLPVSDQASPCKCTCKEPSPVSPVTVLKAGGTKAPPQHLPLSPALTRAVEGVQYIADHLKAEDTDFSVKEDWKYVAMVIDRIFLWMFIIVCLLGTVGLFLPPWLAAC
Sequence of Neuronal acetylcholine receptor; alpha4/beta2 (P12390 whole entry): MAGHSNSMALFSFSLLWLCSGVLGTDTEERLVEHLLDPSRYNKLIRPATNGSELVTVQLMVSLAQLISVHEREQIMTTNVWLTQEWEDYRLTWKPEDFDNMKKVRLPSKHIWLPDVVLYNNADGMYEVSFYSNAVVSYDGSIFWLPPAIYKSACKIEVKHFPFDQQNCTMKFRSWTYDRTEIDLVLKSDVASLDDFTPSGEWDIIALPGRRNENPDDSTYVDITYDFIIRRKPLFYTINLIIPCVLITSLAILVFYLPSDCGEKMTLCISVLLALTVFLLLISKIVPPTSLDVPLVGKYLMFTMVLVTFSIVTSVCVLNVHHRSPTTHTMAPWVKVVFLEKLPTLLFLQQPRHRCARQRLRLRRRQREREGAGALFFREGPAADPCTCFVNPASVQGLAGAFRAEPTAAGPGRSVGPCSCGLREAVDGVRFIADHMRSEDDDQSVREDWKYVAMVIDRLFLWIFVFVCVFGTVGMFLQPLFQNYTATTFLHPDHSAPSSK

Mus musculus [9] = assay: Effect on rectal temperature in mouse at 1000 […], sc; format: functional; settings: route subcutaneous
In short: (§4)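 Rectal temperature was read with a thermistor probe inserted 24 mm, just before and at several times after sc saline or analog. The pre/post difference was calculated per mouse. Laboratory ambient temperature was 21–24 °C.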

Mus musculus [10] = assay: Inhibition of nicotine-induced antinociception in acute pain mouse model at 10 ug/kg, sc by hot plate method; format: functional; design: scale not given: the % may be the effect or the level left
Mus musculus [11] = assay: Inhibition of nicotine-induced antinociception in acute pain mouse model at 10 ug/kg, sc by tail flick method; format: functional; design: scale not given: the % may be the effect or the level left
[12] = target: Neuronal acetylcholine receptor subunit alpha-7 (Rattus norvegicus) (UniProt Q05941); assay: Displacement of [125I]iodoMLA from alpha-7 nAChR in rat cerebral cortex at 50 nM; format: tissue-based
Sequence of Neuronal acetylcholine receptor subunit alpha-7 (Rattus norvegicus) (Q05941 whole entry): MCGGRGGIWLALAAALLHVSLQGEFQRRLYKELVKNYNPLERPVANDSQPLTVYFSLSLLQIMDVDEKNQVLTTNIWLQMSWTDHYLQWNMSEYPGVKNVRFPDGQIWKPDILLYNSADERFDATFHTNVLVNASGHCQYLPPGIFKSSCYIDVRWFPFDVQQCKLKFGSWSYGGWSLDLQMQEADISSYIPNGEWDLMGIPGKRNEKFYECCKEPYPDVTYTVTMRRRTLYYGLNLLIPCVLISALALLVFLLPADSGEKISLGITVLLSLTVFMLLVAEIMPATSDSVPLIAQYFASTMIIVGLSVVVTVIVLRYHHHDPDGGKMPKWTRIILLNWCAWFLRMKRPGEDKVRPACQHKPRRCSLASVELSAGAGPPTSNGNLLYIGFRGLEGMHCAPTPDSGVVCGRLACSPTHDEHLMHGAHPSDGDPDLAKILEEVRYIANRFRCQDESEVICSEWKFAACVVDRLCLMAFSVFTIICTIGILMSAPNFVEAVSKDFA

Mus musculus [13] = assay: Inhibition of nicotine-induced antinociception in acute pain mouse model at 1000 ug/kg, sc by hot plate method; format: functional; design: scale not given: the % may be the effect or the level left
Mus musculus [14] = assay: Agonist activity in sc dosed mouse assessed as induction of hypothermia
Mus musculus [15] = assay: Inhibition of nicotine-induced antinociception in sc dosed acute pain mouse model by hot plate method; format: functional
Mus musculus [16] = assay: Effect on rectal temperature in mouse at 10 mg/kg, sc; format: functional; settings: route subcutaneous; in short: as §4
Mus musculus [17] = assay: Antinociceptive activity in acute pain mouse model at 20 mg/kg, sc by tail flick method; format: functional; settings: route subcutaneous; in short: as §2
Mus musculus [18] = assay: Antinociceptive activity in acute pain mouse model at 20 mg/kg, sc by hot plate method; format: functional; settings: route subcutaneous; in short: as §1
Mus musculus [19] = assay: Effect on rectal temperature in mouse at 2000 […], sc; format: functional; settings: route subcutaneous; in short: as §4
Mus musculus [20] = assay: […] in mouse assessed as inhibition of nicotin induced hypothermia at 20 mg/kg, sc; format: functional; design: scale not given: the % may be the effect or the level left; settings: route subcutaneous
Mus musculus [21] = assay: Effect on rectal temperature in mouse at 100 […], sc; format: functional; settings: route subcutaneous; in short: as §4
Mus musculus [22] = assay: Antinociceptive activity in sc dosed acute pain mouse model by tail flick method; format: functional; in short: as §2
Mus musculus [23] = assay: Antinociceptive activity in sc dosed in acute pain mouse model by hot plate method; format: functional; in short: as §1
Mus musculus [24] = assay: Effect on rectal temperature in mouse at 5000 […], sc; format: functional; settings: route subcutaneous; in short: as §4
Mus musculus [25] = assay: Effect on locomotor activity in mouse assessed as spontaneous activity at 10 mg/kg, sc; format: functional; settings: route subcutaneous; in short: as §3
Mus musculus [26] = assay: Inhibition of nicotine-induced antinociception in acute pain mouse model at 2000 ug/kg, sc by hot plate method; format: functional; design: scale not given: the % may be the effect or the level left
Mus musculus [27] = assay: Effect on rectal temperature in mouse at 20 mg/kg, sc; format: functional; settings: route subcutaneous; in short: as §4
Mus musculus [28] = assay: Effect on rectal temperature in mouse at 500 […], sc; format: functional; settings: route subcutaneous; in short: as §4
Mus musculus [29] = assay: Antinociceptive activity in acute pain mouse model at 15 mg/kg, sc by hot plate method; format: functional; settings: route subcutaneous; in short: as §1
Mus musculus [30] = assay: Effect on rectal temperature in mouse at 10000 µg/kg, sc; settings: route subcutaneous

Sequence of Neuronal acetylcholine receptor subunit alpha-7 (Q05941 whole entry): as above

SMILES	Ki [1]	Activity (Mus musculus [2])	Activity (Mus musculus [3])	AD50 (Mus musculus [4])	ED50 (Mus musculus [5])	Ki [8]	Activity (Mus musculus [9])	ED50 (Mus musculus [14])	AD50 (Mus musculus [15])	other results
Fc1ccc(-c2cncc(C3CC4CCC3N4)c2)cc1 (configuration not stated)	> 2000 nM	13%	3%	13 µg/kg	3000 µg/kg	0.15 nM	0%			Activity (Mus musculus [6]): -1.6%; Activity (Mus musculus [7]): 10%
Clc1ccc(-c2cncc(C3CC4CCC3N4)c2)cc1 (configuration not stated)	> 2000 nM	11%	1%		10500 µg/kg	0.21 nM	5%			Activity (Mus musculus [10]): 0%; Activity (Mus musculus [11]): 0%; Activity (Mus musculus [6]): 2%
Cl.Cl.c1ccc(-c2cncc(C3CC4CCC3N4)c2)cc1 (racemic)		30%	6%	300 µg/kg	500 µg/kg	0.5 nM	0%	1500 µg/kg		Activity [12]: 7%; Activity (Mus musculus [13]): 10%
Cl.Cl.Fc1cccc(-c2cncc(C3CC4CCC3N4)c2)c1 (racemic)	> 2000 nM	8%	2%	3.1 µg/kg	5000 µg/kg	0.2 nM			3000 µg/kg	Activity (Mus musculus [6]): 0%; Activity (Mus musculus [16]): 0%
Cl.Cl.O=[N+]([O-])c1cccc(-c2cncc(C3CC4CCC3N4)c2)c1 (racemic)	> 2000 nM				2500 µg/kg	0.17 nM		37600 µg/kg		Activity (Mus musculus [17]): 5%; Activity (Mus musculus [18]): 21%; Activity (Mus musculus [19]): 0%
Cl.Cl.Cl.Clc1cccc(-c2cncc(C3CC4CCC3N4)c2)c1 (racemic)	> 2000 nM			0.01 µg/kg	3800 µg/kg	0.17 nM	0%			Activity (Mus musculus [20]): 0%; Activity (Mus musculus [17]): 1%; Activity (Mus musculus [13]): 0%; Activity (Mus musculus [18]): 10%
Cl.Cl.O=[N+]([O-])c1ccc(-c2cncc(C3CC4CCC3N4)c2)cc1 (racemic)	> 2000 nM	26%	1%	47 µg/kg	660 µg/kg	0.34 nM		2900 µg/kg		Activity (Mus musculus [21]): 0%; Activity (Mus musculus [7]): 10%
COc1cccc(-c2cncc(C3CC4CCC3N4)c2)c1.Cl.Cl (racemic)	> 2000 nM	20%	1%		2900 µg/kg					Activity (Mus musculus [10]): 0%; Activity (Mus musculus [11]): 0%; Activity (Mus musculus [6]): 0%; Activity (Mus musculus [16]): 0%
Cl.Fc1ncc(C2CC3CCC2N3)cc1-c1cccc(Cl)c1 (racemic)		14%		12 µg/kg		0.073 nM	0%		450 µg/kg	
Cl.Nc1cccc(-c2cncc(C3CC4CCC3N4)c2)c1 (racemic)	> 2000 nM				1500 µg/kg	1.16 nM		3800 µg/kg		ED50 (Mus musculus [22]): 6 µg/kg; ED50 (Mus musculus [23]): 650 µg/kg
Cl.Nc1ccc(-c2cc(C3CC4CCC3N4)cnc2F)cc1 (racemic)		10%		5 µg/kg		0.095 nM			1800 µg/kg	Activity (Mus musculus [24]): 0%
Cl.Fc1ccc(-c2cc(C3CC4CCC3N4)cnc2F)cc1 (racemic)		15%		0.5 µg/kg		0.029 nM			230 µg/kg	Activity (Mus musculus [21]): 0%
Cl.Nc1ccc(-c2cncc(C3CC4CCC3N4)c2)cc1 (racemic)	> 2000 nM	10%	6%	1 µg/kg		0.34 nM				Activity (Mus musculus [25]): 15%; Activity (Mus musculus [26]): 45%; Activity (Mus musculus [27]): 0%; Activity (Mus musculus [6]): 0%
Cl.O=[N+]([O-])c1cccc(-c2cc(C3CC4CCC3N4)cnc2F)c1 (racemic)		20%		0.2 µg/kg		0.053 nM			130 µg/kg	Activity (Mus musculus [28]): 5%
COc1cccc(-c2cc(C3CC4CCC3N4)cnc2F)c1.Cl (racemic)		8%		8 µg/kg					2000 µg/kg	
Cl.Fc1ncc(C2CC3CCC2N3)cc1-c1ccc(Cl)cc1 (racemic)		7%		0.3 µg/kg		0.044 nM	0%		260 µg/kg	Activity (Mus musculus [25]): 5%
Cl.Fc1ncc(C2CC3CCC2N3)cc1-c1ccccc1 (racemic)	> 2000 nM			500 µg/kg					1200 µg/kg	Activity (Mus musculus [29]): 4%
Cl.O=[N+]([O-])c1ccc(-c2cc(C3CC4CCC3N4)cnc2F)cc1 (racemic)		10%		3 µg/kg		0.009 nM	0%	3500 µg/kg	120 µg/kg	
Cl.Fc1cccc(-c2cc(C3CC4CCC3N4)cnc2F)c1 (racemic)				5 µg/kg		0.087 nM	0%			Activity (Mus musculus [13]): 2%
Cl.Nc1cccc(-c2cc(C3CC4CCC3N4)cnc2F)c1 (racemic)		4%		9 µg/kg					820 µg/kg	Activity (Mus musculus [24]): 5%
Clc1ccc(C2CC3CCC2N3)cn1 (racemic) [EPIBATIDINE]					1 µg/kg			4 µg/kg		ED50 (Mus musculus [22]): 6 µg/kg; ED50 (Mus musculus [23]): 4 µg/kg
c1cncc(C2CC3CCC2N3)c1 (configuration not stated) [DESCHLOROEPIBATIDINE]										ED50 (Mus musculus [22]): 2 µg/kg
CN1CCC[C@@H]1c1cccnc1 [R-NICOTINE]					500 µg/kg			1000 µg/kg		ED50 (Mus musculus [22]): 1300 µg/kg; ED50 (Mus musculus [23]): 650 µg/kg
c1cnc2cc3c(cc2n1)[C@@H]1CNC[C@H]3C1 [VARENICLINE]		10%	11%	0.2 µg/kg	2100 µg/kg			2800 µg/kg	470 µg/kg	Activity (Mus musculus [30]): 0%
